Key:
Details in all cases: stereoisomer not certain
O5AN1 = test system: T1, O5AN1
T1 sequence (whole entry): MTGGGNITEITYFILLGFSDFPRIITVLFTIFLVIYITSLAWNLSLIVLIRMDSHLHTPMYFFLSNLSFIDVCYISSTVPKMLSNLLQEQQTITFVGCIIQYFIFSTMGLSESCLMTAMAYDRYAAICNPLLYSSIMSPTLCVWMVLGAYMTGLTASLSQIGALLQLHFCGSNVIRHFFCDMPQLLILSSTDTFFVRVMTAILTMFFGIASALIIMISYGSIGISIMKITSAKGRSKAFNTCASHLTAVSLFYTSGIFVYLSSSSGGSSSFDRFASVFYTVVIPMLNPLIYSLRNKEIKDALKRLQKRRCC
How it was run: (§1)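 Whether a receptor–molecule pair is responsive (active) rests on the original authors' judgment that its measured signal was statistically different from baseline. Pairs without that judgment are non-responsive (inactive). Sources used varied assay methods, commonly transient luciferase assays in mammalian cell lines.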

OR10A2 (Homo sapiens) = biological target: T2, OR10A2 (Homo sapiens) (UniProt Q9H208)
T2 sequence (whole entry): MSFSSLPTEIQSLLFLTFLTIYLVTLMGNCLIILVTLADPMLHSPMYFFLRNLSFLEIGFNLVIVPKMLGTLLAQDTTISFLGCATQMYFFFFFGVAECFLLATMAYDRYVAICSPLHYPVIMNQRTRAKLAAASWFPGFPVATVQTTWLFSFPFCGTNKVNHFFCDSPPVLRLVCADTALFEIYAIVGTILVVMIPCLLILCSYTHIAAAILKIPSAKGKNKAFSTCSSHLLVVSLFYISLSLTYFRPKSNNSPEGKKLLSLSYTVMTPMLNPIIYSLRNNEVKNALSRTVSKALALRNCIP
How it was run: as §1

OR10A4 (Homo sapiens) = biological target: T3, OR10A4 (Homo sapiens) (UniProt Q9H209)
T3 sequence (whole entry): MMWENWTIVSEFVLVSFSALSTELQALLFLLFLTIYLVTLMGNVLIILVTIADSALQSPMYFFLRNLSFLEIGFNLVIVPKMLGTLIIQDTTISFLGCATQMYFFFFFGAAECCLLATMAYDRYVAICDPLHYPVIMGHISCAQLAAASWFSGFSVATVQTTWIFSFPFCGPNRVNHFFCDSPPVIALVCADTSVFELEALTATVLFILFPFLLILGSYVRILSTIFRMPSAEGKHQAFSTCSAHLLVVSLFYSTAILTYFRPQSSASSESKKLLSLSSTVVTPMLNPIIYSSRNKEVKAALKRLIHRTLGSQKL
How it was run: as §1

OR10A5 (Homo sapiens) = biological target: T4, OR10A5 (Homo sapiens) (UniProt Q9H207)
T4 sequence (whole entry): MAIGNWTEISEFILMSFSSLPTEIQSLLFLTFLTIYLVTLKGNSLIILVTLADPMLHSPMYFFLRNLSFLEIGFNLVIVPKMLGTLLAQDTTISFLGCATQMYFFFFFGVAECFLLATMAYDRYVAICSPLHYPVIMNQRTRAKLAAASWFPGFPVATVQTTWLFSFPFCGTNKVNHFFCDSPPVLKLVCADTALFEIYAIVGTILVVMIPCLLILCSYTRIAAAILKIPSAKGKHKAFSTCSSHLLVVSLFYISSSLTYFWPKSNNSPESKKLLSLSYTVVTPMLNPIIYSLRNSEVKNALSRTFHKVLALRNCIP
How it was run: as §1

OR10A6 (Homo sapiens) = biological target: T5, OR10A6 (Homo sapiens) (UniProt Q8NH74)
T5 sequence (whole entry): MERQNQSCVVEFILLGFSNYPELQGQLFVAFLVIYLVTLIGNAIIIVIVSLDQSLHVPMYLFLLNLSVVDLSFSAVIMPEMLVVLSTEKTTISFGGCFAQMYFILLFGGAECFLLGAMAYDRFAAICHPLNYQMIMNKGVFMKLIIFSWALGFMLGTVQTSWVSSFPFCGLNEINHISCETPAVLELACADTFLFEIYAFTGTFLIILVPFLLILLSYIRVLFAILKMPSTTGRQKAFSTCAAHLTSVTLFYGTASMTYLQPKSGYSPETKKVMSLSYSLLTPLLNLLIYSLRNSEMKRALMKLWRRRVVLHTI
How it was run: as §1

OR10A7 (Homo sapiens) = biological target: T6, OR10A7 (Homo sapiens) (UniProt Q8NGE5)
T6 sequence (whole entry): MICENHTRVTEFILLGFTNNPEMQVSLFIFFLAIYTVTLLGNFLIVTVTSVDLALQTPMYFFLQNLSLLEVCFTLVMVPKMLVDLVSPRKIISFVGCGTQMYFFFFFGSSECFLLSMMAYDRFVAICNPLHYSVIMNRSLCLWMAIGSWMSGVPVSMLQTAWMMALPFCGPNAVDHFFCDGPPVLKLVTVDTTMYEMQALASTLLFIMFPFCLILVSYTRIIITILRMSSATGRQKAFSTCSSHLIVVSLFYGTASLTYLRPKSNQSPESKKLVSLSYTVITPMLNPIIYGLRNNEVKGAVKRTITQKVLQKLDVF
How it was run: as §1

OR10AC1 (Homo sapiens) = OR10AC1 (Homo sapiens) (UniProt Q8NH08)
Chain of OR10AC1 (Homo sapiens) (Q8NH08 whole entry): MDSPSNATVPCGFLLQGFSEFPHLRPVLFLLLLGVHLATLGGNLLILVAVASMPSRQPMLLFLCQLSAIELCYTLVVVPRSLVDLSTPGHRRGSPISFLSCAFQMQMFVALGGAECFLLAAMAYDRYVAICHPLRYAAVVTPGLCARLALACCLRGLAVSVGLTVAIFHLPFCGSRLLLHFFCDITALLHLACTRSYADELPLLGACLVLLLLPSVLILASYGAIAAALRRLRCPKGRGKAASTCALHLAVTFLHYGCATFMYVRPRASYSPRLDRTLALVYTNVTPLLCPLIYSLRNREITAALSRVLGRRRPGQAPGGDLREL
How it was run: as §1

OR10AD1 (Homo sapiens) = biological target: T7, OR10AD1 (Homo sapiens) (UniProt Q8NGE0)
T7 sequence (whole entry): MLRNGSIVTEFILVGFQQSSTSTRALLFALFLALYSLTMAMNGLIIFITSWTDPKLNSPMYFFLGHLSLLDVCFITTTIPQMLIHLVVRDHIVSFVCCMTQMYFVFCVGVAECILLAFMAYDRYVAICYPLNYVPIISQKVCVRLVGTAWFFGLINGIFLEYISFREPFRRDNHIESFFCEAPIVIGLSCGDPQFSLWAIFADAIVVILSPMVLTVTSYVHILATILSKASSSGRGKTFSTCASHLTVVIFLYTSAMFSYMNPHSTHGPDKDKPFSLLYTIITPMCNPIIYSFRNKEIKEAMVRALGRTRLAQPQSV
How it was run: as §1

OR10AG1 (Homo sapiens) = biological target: T8, OR10AG1 (Homo sapiens) (UniProt Q8NH19)
T8 sequence (whole entry): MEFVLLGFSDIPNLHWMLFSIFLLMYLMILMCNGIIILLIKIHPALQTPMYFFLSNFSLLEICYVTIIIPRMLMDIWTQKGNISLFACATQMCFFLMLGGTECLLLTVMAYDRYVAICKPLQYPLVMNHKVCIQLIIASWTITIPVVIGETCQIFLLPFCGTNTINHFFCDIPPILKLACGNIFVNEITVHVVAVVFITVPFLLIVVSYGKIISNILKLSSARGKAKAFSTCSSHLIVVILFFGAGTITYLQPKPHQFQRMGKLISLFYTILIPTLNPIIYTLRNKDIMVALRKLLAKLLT
How it was run: as §1

OR10C1 (Homo sapiens) = biological target: T9, OR10C1 (Homo sapiens) (UniProt Q96KK4)
T9 sequence (whole entry): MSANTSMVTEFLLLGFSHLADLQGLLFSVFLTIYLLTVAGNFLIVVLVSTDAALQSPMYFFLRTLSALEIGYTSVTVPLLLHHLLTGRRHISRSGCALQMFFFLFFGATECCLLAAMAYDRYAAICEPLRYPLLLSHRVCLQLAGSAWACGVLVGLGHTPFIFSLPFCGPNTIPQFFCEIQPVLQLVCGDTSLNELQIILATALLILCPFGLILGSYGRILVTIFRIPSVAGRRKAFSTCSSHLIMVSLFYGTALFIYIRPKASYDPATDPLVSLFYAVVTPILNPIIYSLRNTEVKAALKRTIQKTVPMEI
How it was run: as §1
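Also: active if original authors judged signal statistically different from baseline.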

O=C1CCCCCC=CCCCCCCCCO1
odorant receptor agonist call (O5AN1): inactive

CC1CCCCCCCCCCCCC(=O)C1 (centres undefined)
odorant receptor agonist call (O5AN1): active
odorant receptor agonist call (OR10A2 (Homo sapiens)): inactive
odorant receptor agonist call (OR10A4 (Homo sapiens)): inactive
odorant receptor agonist call (OR10A5 (Homo sapiens)): inactive
odorant receptor agonist call (OR10A6 (Homo sapiens)): inactive
odorant receptor agonist call (OR10A7 (Homo sapiens)): inactive
odorant receptor agonist call (OR10AC1 (Homo sapiens)): inactive
odorant receptor agonist call (OR10AD1 (Homo sapiens)): inactive
odorant receptor agonist call (OR10AG1 (Homo sapiens)): inactive
odorant receptor agonist call (OR10C1 (Homo sapiens)): inactive

CCCCCCCC(=O)CCCCCCC
odorant receptor agonist call (O5AN1): inactive

OC1CCCCCCCCCCCCCC1
odorant receptor agonist call (O5AN1): active

CCCCCCCCCCCCCC(C)=O
odorant receptor agonist call (O5AN1): inactive

Source: the M2OR odorant receptor database
